Source: ChEMBL document CHEMBL1152337, “Antimicrobial ambiguine isonitriles from the cyanobacterium Fischerella ambigua” (J Nat Prod, 2009)
Converted amounts (≈) assume the structure as drawn.

Assays:
[1] = tested on: Mycobacterium tuberculosis; experiment: Antimicrobial activity against Mycobacterium tuberculosis H37Rv by microplate Alamar blue assay; type: functional
Summary of the method: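 Virulent H37Rv strain in a microplate Alamar blue assay. MIC defined as the lowest concentration giving at least 90% growth inhibition.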

[2] = tested on: Bacillus anthracis; experiment: Antimicrobial activity against Bacillus anthracis; type: functional
Summary of the method: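 Compounds tested over 100 µg/mL down to 48.8 ng/mL. MIC taken as the lowest concentration preventing visible bacterial growth.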

[3] = tested on: Staphylococcus aureus; experiment: Antimicrobial activity against Staphylococcus aureus by broth microdilution assay; type: functional
[4] = tested on: Mycolicibacterium smegmatis; experiment: Antimicrobial activity against Mycobacterium smegmatis by broth microdilution assay; type: functional
[5] = tested on: Candida albicans; experiment: Antimicrobial activity against Candida albicans by broth microdilution assay; type: functional
[6] = tested on: Vero; experiment: Cytotoxicity against african green monkey Vero cells; type: cell-based; settings: Chlorocebus sabaeus
[7] = Selectivity ratio of MIC for Mycobacterium tuberculosis H37Rv to MIC for Bacillus anthracis; type: functional

Row | Compound | MIC [1] | MIC [2] | MIC [3] | MIC [4] | MIC [5] | IC50 [6] | Ratio [7]
1 | [C-]#[N+][C@@H]1[C@@H]2c3c(C(C)(C)C=C)[nH]c4cccc(c34)C(C)(C)[C@H]2C[C@@H](Cl)[C@]1(C)C=C [AMBIGUINE A ISONITRILE] | 46.7 µM (≈ 19 µg/mL) | 1 µM (≈ 0.407 µg/mL) | 1.8 µM (≈ 0.733 µg/mL) | 14.8 µM (≈ 6.02 µg/mL) | < 1 µM | 26 µM | 
2 | [C-]#[N+][C@H]1[C@@](C)(C=C)[C@H](Cl)C[C@@H]2C(C)(C)c3cccc4[nH]c(C(C)(C)C=C)c(c34)[C@]21O [AMBIGUINE B ISONITRILE] |  | 3.7 µM (≈ 1.57 µg/mL) | 10.9 µM (≈ 4.61 µg/mL) | 27.8 µM (≈ 11.8 µg/mL) | 1.7 µM (≈ 0.719 µg/mL) | 58.6 µM | 
3 | [C-]#[N+][C@@H]1[C@]2(O)c3c(C(C)(C)C=C)[nH]c4cccc(c34)C(C)(C)[C@H]2CC[C@]1(C)C=C [AMBIGUINE C ISONITRILE] | 7 µM (≈ 2.72 µg/mL) | 16.1 µM (≈ 6.26 µg/mL) | 7.4 µM (≈ 2.88 µg/mL) | 59.6 µM (≈ 23.2 µg/mL) | < 1 µM | 78.3 µM | 
4 | [C-]#[N+][C@]12[C@H]3O[C@H]3C(C)(C)c3[nH]c4cccc5c4c3[C@]1(O)[C@H](C[C@@H](Cl)[C@]2(C)C=C)C5(C)C [AMBIGUINE E ISONITRILE] | 21 µM (≈ 9.18 µg/mL) | 3.6 µM (≈ 1.57 µg/mL) | 1.5 µM (≈ 0.655 µg/mL) | 1.4 µM (≈ 0.612 µg/mL) | < 0.9 µM | 42.6 µM | 
5 | [C-]#[N+][C@]12[C@@H](O)[C@H](O)C(C)(C)c3[nH]c4cccc5c4c3[C@]1(O)[C@H](C[C@@H](Cl)[C@]2(C)C=C)C5(C)C [AMBIGUINE F ISONITRILE] | 61.2 µM (≈ 27.8 µg/mL) |  |  |  |  | 57.9 µM | 
6 | [C-]#[N+][C@]12C=CC(C)(C)c3[nH]c4cccc5c4c3[C@]1(O)[C@H](C[C@@H](Cl)[C@]2(C)C=C)C5(C)C [AMBIGUINE K ISONITRILE] | 6.6 µM (≈ 2.78 µg/mL) | 7.4 µM (≈ 3.12 µg/mL) | 4.6 µM (≈ 1.94 µg/mL) | 23.7 µM (≈ 9.98 µg/mL) | < 0.9 µM | 53.2 µM | 
7 | [C-]#[N+][C@]12C=CC(C)(C)c3[nH]c4cccc5c4c3[C@]1(O)[C@H](CC[C@]2(C)C=C)C5(C)C [AMBIGUINE L ISONITRILE] | 11.7 µM (≈ 4.52 µg/mL) | 16.2 µM (≈ 6.26 µg/mL) | 10.5 µM (≈ 4.06 µg/mL) | 29.3 µM (≈ 11.3 µg/mL) | < 1 µM | 44.6 µM | 
8 | [C-]#[N+][C@]12C[C@@H](O)C(C)(C)c3[nH]c4cccc5c4c3[C@]1(O)[C@H](C[C@@H](Cl)[C@]2(C)C=C)C5(C)C [AMBIGUINE M ISONITRILE] | 7.5 µM (≈ 3.29 µg/mL) | 28.5 µM (≈ 12.5 µg/mL) | 4.7 µM (≈ 2.06 µg/mL) | 25.8 µM (≈ 11.3 µg/mL) | 1.1 µM (≈ 0.483 µg/mL) | 79.8 µM | 
9 | [C-]#[N+][C@]12C[C@@H](O)C(C)(C)c3[nH]c4cccc5c4c3[C@]1(O)[C@H](CC[C@]2(C)C=C)C5(C)C [AMBIGUINE N ISONITRILE] | 27.1 µM (≈ 11 µg/mL) | 30.9 µM (≈ 12.5 µg/mL) | 5.5 µM (≈ 2.23 µg/mL) | 48.8 µM (≈ 19.7 µg/mL) | < 1 µM | 118 µM | 
10 | [C-]#[N+][C@]12[C@H](O)C(=O)C(C)(C)c3[nH]c4cccc5c4c3[C@]1(O)[C@H](C[C@@H](Cl)[C@]2(C)C=C)C5(C)C [AMBIGUINE O ISONITRILE] |  | 13.8 µM (≈ 6.25 µg/mL) |  |  |  | 80.7 µM | 
11 | O=C(O)c1cn(C2CC2)c2cc(N3CCNCC3)c(F)cc2c1=O [CIPROFLOXACIN] |  | 0.2 µM (≈ 0.0663 µg/mL) |  |  |  |  | 
12 | [C-]#[N+][C@@H]1[C@@H]2c3c[nH]c4cccc(c34)C(C)(C)[C@H]2C[C@@H](Cl)[C@]1(C)C=C [HAPALINDOLE G] | 6.8 µM (≈ 2.3 µg/mL) | > 128 µM | > 128 µM | 34 µM (≈ 11.5 µg/mL) | > 128 µM | > 128 µM | 50
13 | [C-]#[N+][C@@H]1[C@H]2c3c[nH]c4cccc(c34)C(C)(C)[C@@H]2CC[C@]1(C)C=C [HAPALINDOLE H] | 58.8 µM (≈ 17.9 µg/mL) | > 128 µM | > 128 µM | 39.6 µM (≈ 12.1 µg/mL) | 5.1 µM (≈ 1.55 µg/mL) | > 128 µM | 
14 | CC(=O)N1CCN(c2ccc(OCC3COC(Cn4ccnc4)(c4ccc(Cl)cc4Cl)O3)cc2)CC1 (stereo not given) [KETOCONAZOLE] |  |  |  |  | 0.03 µM (≈ 0.0159 µg/mL) |  | 
15 | COc1c(N2C[C@@H]3CCCN[C@@H]3C2)c(F)cc2c(=O)c(C(=O)O)cn(C3CC3)c12 [MOXIFLOXACIN] |  |  |  | 0.7 µM (≈ 0.281 µg/mL) |  |  | 
16 | CO[C@H]1/C=C/O[C@@]2(C)Oc3c(C)c(O)c4c(O)c(c(/C=N/N5CCN(C)CC5)c(O)c4c3C2=O)NC(=O)/C(C)=C\C=C\[C@H](C)[C@H](O)[C@@H](C)[C@@H](O)[C@@H](C)[C@H](OC(C)=O)[C@@H]1C [RIFAMPIN] | 0.1 µM (≈ 0.0823 µg/mL) |  |  |  |  | 97.9 µM | 
17 | GENTAMICIN |  |  | 1.4 µM |  |  |  | 
